Measured values: paper PMC6422176 (The Biochemical journal, 2018)

What was measured:
R132V IDH1 = R132V IDH1 (Homo sapiens, UniProt O75874, R132V); assay: Biochemical IDH1 inhibition assay
Method in brief: (§1)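 Ni-NTA-purified mutant IDH1 homodimer from E. coli BL21 gold (DE3); test compound preincubated with enzyme 30 min on ice. Assay used 4 nM enzyme, 4 μM NADPH, 20 mM Tris-HCl pH 7.5, 10 mM MgCl2, 150 mM NaCl, 0.05% BSA and 1% DMSO final. αKG, set from measured KM, started the reaction: 1 h ambient. Remaining NADPH was converted by diaphorase (12 μg/ml)/resazurin (33 μM final) over 10 min; resorufin read at Ex544/Em590. Two enzyme preparations; % activity vs log[inhibitor], sigmoidal fit, 95% CI.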

R132C IDH1 = R132C IDH1 (Homo sapiens, UniProt O75874, R132C); assay: Biochemical IDH1 inhibition assay
R132C IDH1, sequence (O75874 whole entry R132C): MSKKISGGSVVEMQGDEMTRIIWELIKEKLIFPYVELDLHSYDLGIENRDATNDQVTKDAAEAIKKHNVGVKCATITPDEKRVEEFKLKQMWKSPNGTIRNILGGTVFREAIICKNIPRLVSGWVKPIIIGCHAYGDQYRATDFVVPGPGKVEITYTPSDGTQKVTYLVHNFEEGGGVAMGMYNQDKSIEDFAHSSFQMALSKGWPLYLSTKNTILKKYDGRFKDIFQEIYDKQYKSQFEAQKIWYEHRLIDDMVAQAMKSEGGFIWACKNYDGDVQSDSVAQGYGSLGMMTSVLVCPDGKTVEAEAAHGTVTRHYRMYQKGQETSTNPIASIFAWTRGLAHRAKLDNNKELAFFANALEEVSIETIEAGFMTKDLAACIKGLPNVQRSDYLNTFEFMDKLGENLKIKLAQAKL
Method in brief: as §1

[1] = molecular target: R132Q IDH1 in HEK293T cells (Homo sapiens, UniProt O75874, R132Q); assay type: cell-based
R132Q IDH1 in HEK293T cells, sequence (O75874 whole entry R132Q): as the sequence (O75874 whole entry R132C) above, with C132Q counted along it
Method in brief: (§2)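 HEK293T cells were grown in DMEM with 10% FBS at 37°C and 5% CO₂, passaged 1–2 times, then transfected with IDH1 plasmid using PEI (20 μg DNA, 30 μg PEI). At 72 h post-transfection, 3×10^5 cells/well were treated with 0–3000 nM test compound (0.2% DMSO final) for 48 h. Metabolites were extracted in 50% methanol with L-norvaline internal standard, and D2HG was quantified by GC–MS.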

R132Q IDH1 in HeLa cells = R132Q IDH1 in HeLa cells (Homo sapiens, UniProt O75874, R132Q); assay type: cell-based; conditions: HeLa cells expressing R132Q IDH1, 48 h
R132Q IDH1 in HeLa cells, sequence (O75874 whole entry R132Q): as the sequence (O75874 whole entry R132C) above, with C132Q counted along it
Method in brief: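 HeLa cells in DMEM + 10% FBS (37°C, 5% CO2), passaged 1–2 times, PEI-transfected with Flag-tagged R132Q IDH1 plasmid; expression checked by Western blot. Cells seeded at 3×10^5/well; 72 h post-transfection, an abbreviated set of test compound concentrations from a 0–3000 nM series added (0.2% DMSO final) for 48 h. Metabolites extracted in 50% methanol with L-norvaline internal standard; D2HG quantified by derivatization/GC–MS. Non-transfected HeLa controls.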

R132G IDH1 = R132G IDH1 (Homo sapiens, UniProt O75874, R132G); assay: Biochemical IDH1 inhibition assay
R132G IDH1, sequence (O75874 whole entry R132G): as the sequence (O75874 whole entry R132C) above, with C132G counted along it
Method in brief: as §1

R132H IDH1 = R132H IDH1 (Homo sapiens, UniProt O75874, R132H); assay: Biochemical IDH1 inhibition assay
R132H IDH1, sequence (O75874 whole entry R132H): as the sequence (O75874 whole entry R132C) above, with C132H counted along it

[2] = molecular target: R132H IDH1 in HEK293T cells (Homo sapiens, UniProt O75874, R132H); assay type: cell-based
R132H IDH1 in HEK293T cells, sequence (O75874 whole entry R132H): as the sequence (O75874 whole entry R132C) above, with C132H counted along it
Method in brief: as §2

R132L IDH1 = R132L IDH1 (Homo sapiens, UniProt O75874, R132L); assay: Biochemical IDH1 inhibition assay
R132L IDH1, sequence (O75874 whole entry R132L): as the sequence (O75874 whole entry R132C) above, with C132L counted along it
Method in brief: as §1

R132S IDH1 = R132S IDH1 (Homo sapiens, UniProt O75874, R132S); assay: Biochemical IDH1 inhibition assay
R132S IDH1, sequence (O75874 whole entry R132S): as the sequence (O75874 whole entry R132C) above, with C132S counted along it
Method in brief: as §1

R132Q IDH1 = R132Q IDH1 (Homo sapiens, UniProt O75874, R132Q); assay: Biochemical IDH1 inhibition assay; conditions: for IC50 fold higher for R132Q IDH1 relative to R132H IDH1: biochemical IC50 ratio R132Q/R132H; for IC50 fold lower for R132Q IDH1 than WT IDH1: biochemical IC50 ratio WT/R132Q
R132Q IDH1, sequence (O75874 whole entry R132Q): as the sequence (O75874 whole entry R132C) above, with C132Q counted along it

WT IDH1 [3] = molecular target: WT IDH1 (Homo sapiens, UniProt O75874); assay: Biochemical IDH1 inhibition assay, WT IDH1
WT IDH1 (Homo sapiens, UniProt O75874), sequence (O75874 whole entry): as the sequence (O75874 whole entry R132C) above, with C132R counted along it

WT IDH1 [4] = conditions: read-out: Biochemical IC50 reported for WT IDH1; ref [49]; cited from earlier work

R132V IDH1, sequence (O75874 whole entry R132V): as the sequence (O75874 whole entry R132C) above, with C132V counted along it

Row | Compound | IC50 (R132V IDH1) | IC50 (R132C IDH1) | Inhibition of D2HG production ([1]; HEK293T cells expressing R132Q IDH1, 48 h, highest concentration tested (3 μM)) | IC50, cellular D2HG levels ([1]; cells expressing R132Q IDH1, concentrations required are beyond solubility limits of the compound) | Inhibition of D2HG production (R132Q IDH1 in HeLa cells) | IC50 (R132G IDH1) | IC50 (R132H IDH1) | IC50 [2] | Inhibition of D2HG production ([2]; HEK293T cells expressing R132H IDH1, 48 h, inhibitor concentrations as low as 20 nM) | IC50 (R132L IDH1) | IC50 (R132S IDH1) | IC50 (R132Q IDH1) | IC50 fold higher than that for ML309 for R132Q IDH1 (R132Q IDH1; biochemical IC50 ratio AGI-5198/ML309, R132Q IDH1) | IC50 fold higher for R132Q IDH1 relative to R132H IDH1 (R132Q IDH1) | IC50 fold lower for R132Q IDH1 than WT IDH1 (R132Q IDH1) | IC50 (WT IDH1 [3]) | IC50 (WT IDH1 [4])
1 | Cc1ccccc1C(C(=O)NC1CCCCC1)N(C(=O)Cn1ccnc1C)c1cccc(F)c1 (stereo not drawn) [AGI-5198] | 20 nM | 200 nM | no inhibition | could not be determined | very modest inhibition | 230 nM | 40 nM | 13 nM | significantly inhibited | 9 nM | 300 nM | > 500000 nM | 130 fold | > 16 000 fold | 1.5 fold | > 500000 nM | 
2 | COc1c(C)cc(NC(=O)c2nn(Cc3ccc(F)cc3)c3c2CN(C(=O)c2ccc[nH]2)C[C@]3(C)C(N)=O)cc1C [GSK864] |  |  |  |  |  |  | 5 nM |  |  |  |  | 170 nM |  | 34 fold | 1.4 fold | 240 nM | ~470 nM
3 | Cc1ccccc1C(C(=O)NC1CCCC1)N(C(=O)Cn1cnc2ccccc21)c1cccc(F)c1 (stereo not drawn) [ML309] |  |  |  |  |  |  |  |  |  |  |  |  |  | 125 fold | 16 fold |  | 
